Test results reported in ChEMBL document CHEMBL4354817, “4-(3-Aminoazetidin-1-yl)pyrimidin-2-amines as High-Affinity Non-imidazole Histamine H3 Receptor Agonists with in Vivo Central Nervous System Activity” (J Med Chem, 2019).
Calls of active or inactive are those of the source. The rule behind the calls is not given here.

Key:
Histamine H3 receptor [1] = target: T1, Histamine H3 receptor (Homo sapiens, UniProt Q9Y5N1); assay: Agonist activity at human H3R expressed on HEK293T cells assessed as inhibition of forskolin-induced CRE-driven luciferase activity co-incubated with forskolin for 6 hrs and measured after 30 mins by CRE-luciferase reporter gene assay; assay type: functional
Procedure, shortened: (§1)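 HEK293T cells transiently transfected (PEI method) in suspension with receptor cDNA (1000 ng), CRE-luciferase (2500 ng) and empty pcDEF3; 50.000 cells/well on poly-L-lysine, grown 24 h. Stimulated with increasing ligand concentrations plus 1 μM forskolin, 37 °C, 5% CO2, 6 h. Luciferase reagent (ATP, D-luciferin) added, luminescence read after 30 min at 37 °C. Nonlinear regression; α relative to histamine; three experiments in triplicate.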

Histamine H3 receptor [2] = target: T1, Histamine H3 receptor; assay: Intrinsic activity at human H3R expressed on HEK293T cells assessed as activation of forskolin-induced CRE-driven luciferase activity co-incubated with forskolin for 6 hrs and measured after 30 mins by CRE-luciferase reporter gene assay relative to histamine; assay type: functional; procedure, shortened: as §1
Histamine H3 receptor [3] = target: T1, Histamine H3 receptor; assay: Displacement of [3H]NAMH from human H3R expressed in HEK293T cells incubated for 2 hrs by microbeta scintillation counting analysis; assay type: cell-based
Procedure, shortened: (§2)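 Homogenates of HEK293T cells transiently expressing hH3R or mH3R, harvested 48 h post-transfection, incubated with 2 nM [3H]NAMH and increasing unlabeled ligand in 50 mM Tris–HCl pH 7.4, 2 h at 25 °C. Rapid filtration over 0.5% PEI-coated GF/C filters, scintillation counting. One-site fit; IC50 converted to pKi by Cheng–Prusoff; three experiments in triplicate.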

[4] = Intrinsic clearance in mouse liver microsomes at 50 uM measured up to 45 mins by UPLC/MS analysis; assay type: ADME, Microsome; conditions: read-out: CLH
Mus musculus [5] = assay: Effect on social recognition in C57Bl6 mouse assessed as change in time spent with novel juvenile at 5 mg/kg, ip administered 30 mins prior to training trial; assay type: ADME, organism-based; conditions: in vivo, 0.5 h
Procedure, shortened: (§3)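 Male C57Bl6 mice, 8–9 weeks. Session 1: 10 min arena habituation with two empty wire cups. 24 h later, 10 min with juvenile (4–5 weeks) under one cup; 1 h later, 10 min test with familiar plus novel juvenile. 5 mg/kg or vehicle i.p. 30 min before second session. Blind video scoring of exploration; sociability and discrimination indices; 10–11 mice/group.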

Histamine H4 receptor [6] = target: T2, Histamine H4 receptor (Homo sapiens, UniProt Q9H3N8); assay: Intrinsic activity at human H4R expressed on HEK293T cells assessed as activation of forskolin-induced CRE-driven luciferase activity co-incubated with forskolin for 6 hrs and measured after 30 mins by CRE-luciferase reporter gene assay relative to histamine; assay type: functional; procedure, shortened: as §1
[7] = Half life in rat liver microsomes at 50 uM measured up to 45 mins by UPLC/MS analysis; assay type: ADME, Microsome; conditions: 0.75 h
[8] = target: Histamine H3 receptor (Mus musculus) (UniProt P58406); assay: Intrinsic activity at mouse H3R expressed on HEK293T cells assessed as activation of forskolin-induced CRE-luciferase reporter gene activity co-incubated with forskolin for 6 hrs and measured after 30 mins by luciferase reporter gene assay; assay type: functional; procedure, shortened: as §1
Mus musculus [9] = assay: Effect on social recognition in C57Bl6 mouse assessed as change in time spent with familiar juvenile at 5 mg/kg, ip administered 30 mins prior to training trial; assay type: ADME, organism-based; conditions: in vivo, 0.5 h; procedure, shortened: as §3
[10] = Half life in mouse liver microsomes at 50 uM measured up to 45 mins by UPLC/MS analysis; assay type: ADME, Microsome
Cytochrome P450 2C9 = Cytochrome P450 2C9 (Homo sapiens, UniProt P11712); assay: Inhibition of human CYP2C9 expressed in baculovirus infected insect cells using beetle D-luciferin as substrate preincubated for 30 mins followed by NADPH addition and measured after 30 mins by CYP450-Glo assay; assay type: ADME
Mus musculus [11] = assay: Effect on social recognition in C57Bl6 mouse assessed as change in time spent in exploring cage at 5 mg/kg, ip administered 30 mins prior to training trial; assay type: ADME, organism-based; conditions: in vivo, 0.5 h; procedure, shortened: as §3
Histamine H3 receptor [12] = target: T1, Histamine H3 receptor; assay: Agonist activity at human H3R expressed on HEK293T cells by [35S]GTPgammaS binding assay; assay type: functional
Procedure, shortened: (§4)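 [35S]GTPγS accumulation measured on homogenates of HEK293T cells transiently expressing hH3R, with increasing ligand concentrations; α expressed relative to histamine. At least three experiments in triplicate.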

Cytochrome P450 2D6 = Cytochrome P450 2D6 (Homo sapiens, UniProt P10635); assay: Inhibition of human CYP2D6 expressed in baculovirus infected insect cells using beetle D-luciferin as substrate preincubated for 30 mins followed by NADPH addition and measured after 30 mins by CYP450-Glo assay; assay type: ADME
Histamine H3 receptor [13] = target: T3, Histamine H3 receptor (Mus musculus, UniProt P58406); assay: Agonist activity at mouse H3R expressed on HEK293T cells assessed as inhibition of forskolin-induced CRE-driven luciferase activity co-incubated with forskolin for 6 hrs and measured after 30 mins by luciferase reporter gene assay; assay type: functional; procedure, shortened: as §1
[14] = target: T4, Histamine H4 receptor (Mus musculus) (UniProt Q91ZY2); assay: Intrinsic activity at mouse H4R expressed on HEK293T cells assessed as activation of forskolin-induced CRE-luciferase reporter gene activity co-incubated with forskolin for 6 hrs and measured after 30 mins by luciferase reporter gene assay; assay type: functional; procedure, shortened: as §1
T4 sequence (whole entry): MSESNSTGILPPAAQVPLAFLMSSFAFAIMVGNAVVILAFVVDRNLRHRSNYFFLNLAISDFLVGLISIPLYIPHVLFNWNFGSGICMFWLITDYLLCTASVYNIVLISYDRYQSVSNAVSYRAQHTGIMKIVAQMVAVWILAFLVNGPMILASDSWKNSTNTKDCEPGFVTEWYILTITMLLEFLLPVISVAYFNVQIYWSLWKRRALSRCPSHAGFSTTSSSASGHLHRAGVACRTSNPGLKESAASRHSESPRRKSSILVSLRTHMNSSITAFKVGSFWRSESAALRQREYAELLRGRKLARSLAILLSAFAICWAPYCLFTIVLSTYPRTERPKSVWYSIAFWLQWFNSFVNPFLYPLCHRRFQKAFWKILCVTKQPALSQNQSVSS

Histamine H4 receptor [15] = target: T5, Histamine H4 receptor (Mus musculus, UniProt Q91ZY2); assay: Agonist activity at mouse H4R expressed on HEK293T cells assessed as inhibition of forskolin-induced CRE-driven luciferase activity co-incubated with forskolin for 6 hrs and measured after 30 mins by luciferase reporter gene assay; assay type: functional; procedure, shortened: as §1
T5 sequence (Q91ZY2 whole entry): T4 sequence (whole entry)

Histamine H3 receptor [16] = target: T3, Histamine H3 receptor; assay: Displacement of [3H]NAMH from mouse H3R expressed in HEK293T cells incubated for 2 hrs by microbeta scintillation counting analysis; assay type: cell-based; procedure, shortened: as §2
Cytochrome P450 3A4 = Cytochrome P450 3A4 (Homo sapiens, UniProt P08684); assay: Inhibition of human CYP3A4 expressed in baculovirus infected insect cells using beetle D-luciferin as substrate preincubated for 30 mins followed by NADPH addition and measured after 30 mins by CYP450-Glo assay; assay type: ADME
Histamine H4 receptor [17] = target: T2, Histamine H4 receptor; assay: Agonist activity at human H4R expressed on HEK293T cells assessed as inhibition of forskolin-induced CRE-driven luciferase activity co-incubated with forskolin for 6 hrs and measured after 30 mins by CRE-luciferase reporter gene assay; assay type: functional; procedure, shortened: as §1
Histamine H4 receptor [18] = target: T5, Histamine H4 receptor; assay: Displacement of [3H]histamine from mouse H4R expressed in HEK293T cells incubated for 2 hrs by microbeta scintillation counting analysis; assay type: cell-based
Procedure, shortened: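 mH4R-expressing HEK293T homogenates incubated with 30 nM [3H]histamine and increasing unlabeled ligand in 50 mM Tris–HCl pH 7.4, 2 h at 25 °C. Filtered over 0.5% PEI-coated GF/C filters; bound radioactivity counted. One-site fit, Cheng–Prusoff conversion to pKi.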

[19] = Intrinsic clearance in rat liver microsomes at 50 uM measured up to 45 mins by UPLC/MS analysis; assay type: ADME, Microsome; conditions: read-out: CLH
Mus musculus [20] = assay: Effect on social recognition in C57Bl6 mouse assessed as change in behavior at 5 mg/kg, ip administered 30 mins prior to training trial; assay type: ADME, organism-based; conditions: in vivo, 0.5 h; procedure, shortened: as §3
Histamine H4 receptor [21] = target: T2, Histamine H4 receptor; assay: Displacement of [3H]histamine from human H4R expressed in HEK293T cells incubated for 2 hrs by microbeta scintillation counting analysis
[22] = target: Histamine H2 receptor (Homo sapiens) (UniProt P25021); assay: Agonist activity at human H2R expressed on HEK293T cells assessed as inhibition of forskolin-induced CRE-driven luciferase activity up to 10 uM pre-incubated with forskolin for 6 hrs and measured after 30 mins by luciferase reporter gene assay; assay type: functional
Procedure, shortened: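 HEK293T cells transfected in suspension with H2R cDNA (2500 ng), CRE-luciferase (2500 ng) and empty pcDEF3; 50.000 cells/well, grown 24 h before ligand stimulation. Luminescence read 30 min after luciferase reagent (ATP, D-luciferin) at 37 °C. Dose–response curves fitted by nonlinear regression.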

Histamine H3 receptor [23] = target: T1, Histamine H3 receptor; assay: Intrisic activity at human H3R expressed on HEK293T cells by [35S]GTPgammaS binding assay relative to histamine; assay type: functional; procedure, shortened: as §4
Histamine H3 receptor [24] = target: T1, Histamine H3 receptor; assay: Agonist activity at recombinant human H3R expressed on cells incubated for 60 mins by [35S]GTPgammaS binding assay; assay type: functional
Histamine H3 receptor [25] = target: T1, Histamine H3 receptor; assay: Displacement of [3H]-N-alpha-methylhistamine from human histamine H3 receptor expressed in CHO cells incubated for 40 min by liquid scintillation counting analysis; assay type: cell-based

T1 sequence (Q9Y5N1 whole entry): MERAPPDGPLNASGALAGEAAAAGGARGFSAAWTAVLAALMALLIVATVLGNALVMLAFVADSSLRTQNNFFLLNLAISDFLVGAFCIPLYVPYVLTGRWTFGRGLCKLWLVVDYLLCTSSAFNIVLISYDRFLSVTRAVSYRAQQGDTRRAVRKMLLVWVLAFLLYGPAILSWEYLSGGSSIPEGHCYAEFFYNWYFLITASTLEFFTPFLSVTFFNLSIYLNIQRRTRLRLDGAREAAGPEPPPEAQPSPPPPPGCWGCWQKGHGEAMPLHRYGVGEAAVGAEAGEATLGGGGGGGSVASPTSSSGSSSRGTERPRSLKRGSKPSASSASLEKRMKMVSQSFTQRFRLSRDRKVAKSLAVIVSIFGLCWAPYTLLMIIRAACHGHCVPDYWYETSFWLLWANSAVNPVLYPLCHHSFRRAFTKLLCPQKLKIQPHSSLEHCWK
T2 sequence (Q9H3N8 whole entry): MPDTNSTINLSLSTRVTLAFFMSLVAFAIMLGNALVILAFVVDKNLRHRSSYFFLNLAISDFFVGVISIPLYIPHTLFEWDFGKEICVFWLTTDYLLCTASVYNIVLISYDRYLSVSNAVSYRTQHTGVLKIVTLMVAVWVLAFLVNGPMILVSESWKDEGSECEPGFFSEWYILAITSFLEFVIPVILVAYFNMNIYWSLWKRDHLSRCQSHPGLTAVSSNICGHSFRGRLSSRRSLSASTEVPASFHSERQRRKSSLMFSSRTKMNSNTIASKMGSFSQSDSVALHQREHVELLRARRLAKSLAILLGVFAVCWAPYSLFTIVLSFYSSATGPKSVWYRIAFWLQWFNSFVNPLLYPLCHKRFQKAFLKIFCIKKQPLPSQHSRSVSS
T3 sequence (P58406 whole entry): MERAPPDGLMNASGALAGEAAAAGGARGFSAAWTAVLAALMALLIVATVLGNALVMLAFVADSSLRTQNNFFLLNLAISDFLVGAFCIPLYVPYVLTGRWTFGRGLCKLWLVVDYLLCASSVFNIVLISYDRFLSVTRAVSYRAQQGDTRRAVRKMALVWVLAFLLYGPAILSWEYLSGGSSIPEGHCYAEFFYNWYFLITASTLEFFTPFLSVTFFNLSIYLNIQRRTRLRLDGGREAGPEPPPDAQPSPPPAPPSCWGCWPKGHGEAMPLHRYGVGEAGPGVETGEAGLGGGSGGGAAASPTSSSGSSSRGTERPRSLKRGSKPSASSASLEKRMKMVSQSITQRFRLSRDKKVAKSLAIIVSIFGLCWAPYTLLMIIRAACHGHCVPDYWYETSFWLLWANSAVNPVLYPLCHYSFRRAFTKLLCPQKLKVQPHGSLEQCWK
Sequence of Cytochrome P450 2D6 (P10635 whole entry): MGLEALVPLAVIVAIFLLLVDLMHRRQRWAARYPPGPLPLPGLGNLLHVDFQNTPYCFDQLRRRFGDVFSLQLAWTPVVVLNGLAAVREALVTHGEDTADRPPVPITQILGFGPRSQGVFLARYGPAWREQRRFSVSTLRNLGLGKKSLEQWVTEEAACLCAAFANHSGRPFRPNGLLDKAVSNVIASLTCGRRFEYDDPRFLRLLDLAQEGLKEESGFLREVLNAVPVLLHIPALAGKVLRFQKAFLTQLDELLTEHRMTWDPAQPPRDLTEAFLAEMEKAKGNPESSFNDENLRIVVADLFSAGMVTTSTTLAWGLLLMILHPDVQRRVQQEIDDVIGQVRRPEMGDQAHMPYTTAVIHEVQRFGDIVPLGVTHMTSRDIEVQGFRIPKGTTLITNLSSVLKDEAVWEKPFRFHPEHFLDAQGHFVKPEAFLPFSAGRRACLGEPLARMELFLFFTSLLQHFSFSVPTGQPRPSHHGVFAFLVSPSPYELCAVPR
Sequence of Cytochrome P450 3A4 (P08684 whole entry): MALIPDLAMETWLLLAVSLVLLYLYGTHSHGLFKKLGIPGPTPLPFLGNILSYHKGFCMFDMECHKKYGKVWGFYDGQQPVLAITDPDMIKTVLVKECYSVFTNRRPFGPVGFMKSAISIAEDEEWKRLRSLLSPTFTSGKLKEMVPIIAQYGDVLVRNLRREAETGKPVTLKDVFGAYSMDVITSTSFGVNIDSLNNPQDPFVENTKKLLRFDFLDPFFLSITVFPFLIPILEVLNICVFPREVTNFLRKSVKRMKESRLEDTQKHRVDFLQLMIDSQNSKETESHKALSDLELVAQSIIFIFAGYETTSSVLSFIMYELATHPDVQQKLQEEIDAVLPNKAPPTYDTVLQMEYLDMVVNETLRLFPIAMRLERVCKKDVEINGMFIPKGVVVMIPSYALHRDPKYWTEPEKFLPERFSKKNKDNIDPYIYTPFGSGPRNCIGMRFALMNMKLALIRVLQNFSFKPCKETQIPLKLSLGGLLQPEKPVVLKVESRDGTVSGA
Sequence of Cytochrome P450 2C9 (P11712 whole entry): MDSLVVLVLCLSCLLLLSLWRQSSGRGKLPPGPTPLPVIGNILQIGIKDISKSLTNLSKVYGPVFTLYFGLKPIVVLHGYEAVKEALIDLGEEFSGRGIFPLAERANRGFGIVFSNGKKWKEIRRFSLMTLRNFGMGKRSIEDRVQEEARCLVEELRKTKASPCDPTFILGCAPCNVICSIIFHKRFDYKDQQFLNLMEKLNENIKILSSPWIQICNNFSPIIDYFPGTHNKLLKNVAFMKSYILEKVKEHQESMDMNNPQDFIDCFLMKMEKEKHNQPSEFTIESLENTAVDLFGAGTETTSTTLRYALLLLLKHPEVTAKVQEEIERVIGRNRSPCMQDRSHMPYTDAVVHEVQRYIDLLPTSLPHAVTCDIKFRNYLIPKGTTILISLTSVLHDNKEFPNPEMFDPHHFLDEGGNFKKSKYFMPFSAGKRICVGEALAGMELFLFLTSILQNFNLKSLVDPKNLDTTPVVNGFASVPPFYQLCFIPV
Sequence of Histamine H2 receptor (Homo sapiens) (P25021 whole entry): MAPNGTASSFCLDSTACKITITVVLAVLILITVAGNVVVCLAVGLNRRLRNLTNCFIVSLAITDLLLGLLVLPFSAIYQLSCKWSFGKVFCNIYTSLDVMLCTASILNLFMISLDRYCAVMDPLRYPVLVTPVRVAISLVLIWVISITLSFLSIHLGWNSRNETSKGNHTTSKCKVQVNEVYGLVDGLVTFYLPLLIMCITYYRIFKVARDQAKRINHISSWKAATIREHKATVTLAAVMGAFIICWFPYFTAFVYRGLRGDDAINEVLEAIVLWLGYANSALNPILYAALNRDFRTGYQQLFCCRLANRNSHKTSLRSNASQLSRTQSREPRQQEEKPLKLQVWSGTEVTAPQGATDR
Sequence of Histamine H3 receptor (Mus musculus) (P58406 whole entry): as the sequence (P58406 whole entry) above

Work on `CCN(CC)C1CN(c2ccnc(N)n2)C1` yielded an EC50 (Histamine H3 receptor [1]) of 7.94 nM, an Intrinsic activity (Histamine H3 receptor [2]) of 1.2 and a Ki (Histamine H3 receptor [3]) of 63.1 nM.
In the case of `CC(C)CNC1CN(c2ccnc(N)n2)C1`, the EC50 (Histamine H3 receptor [1]) is reported as 5.01 nM, the Intrinsic activity (Histamine H3 receptor [2]) is reported as 1.1 and the Ki (Histamine H3 receptor [3]) is reported as 39.8 nM.
With `CCNC1CN(c2cc(CC)nc(N)n2)C1` the EC50 (Histamine H3 receptor [1]) was 31.6 nM, the Intrinsic activity (Histamine H3 receptor [2]) was 0.9 and the Ki (Histamine H3 receptor [3]) was 126 nM.
With `CCCNC1CN(c2ccnc(N)n2)C1.O.O=C(O)/C=C/C(=O)O` the CLint scaled at 50 µM [4] was 20.7 mL/min/kg, the Activity (Mus musculus [5]) was “Non-Toxic” and the Intrinsic activity (Histamine H4 receptor [6]) was 1.1. The t1/2 [7] was 3.98 h, the Intrinsic activity [8] was 1.2 and the EC50 (Histamine H3 receptor [1]) was 0.316 nM. For the same compound, the Activity (Mus musculus [9]) was “Non-Toxic”, the half-life at 50 µM [10] was 2.18 h and the IC50 (Cytochrome P450 2C9) was greater than 25000 nM. The Activity (Mus musculus [11]) was “Non-Toxic”, the Intrinsic activity (Histamine H3 receptor [2]) was 1.2 and the EC50 (Histamine H3 receptor [12]) was 3.98 nM. The IC50 (Cytochrome P450 2D6) was greater than 25000 nM, the EC50 (Histamine H3 receptor [13]) was 0.1 nM and the Intrinsic activity [14] was 1.1. For the same compound, the EC50 (Histamine H4 receptor [15]) was 1 nM, the Ki (Histamine H3 receptor [16]) was 1 nM and the IC50 (Cytochrome P450 3A4) was greater than 25000 nM. It also gave an EC50 (Histamine H4 receptor [17]) of 3.16 nM, a Ki (Histamine H4 receptor [18]) of 15.8 nM and a CLint scaled at 50 µM [19] of 7.9 mL/min/kg. For the same compound, the Ki (Histamine H3 receptor [3]) was 3.16 nM, the Activity (Mus musculus [20]) was “Non-Toxic” and the Ki (Histamine H4 receptor [21]) was 7.94 nM. The Activity [22] was “inactive” and the Intrinsic activity (Histamine H3 receptor [23]) was 0.5.
For `CCCCNC1CN(c2ccnc(N)n2)C1`, the EC50 (Histamine H3 receptor [1]) was 0.794 nM, the Intrinsic activity (Histamine H3 receptor [2]) was 1.2 and the Ki (Histamine H3 receptor [3]) was 15.8 nM.
With `CCCCC(=O)O[C@H]1C[C@@H]2C[C@H]3[C@](NC)(CN2[C@@H](C)C1)C[C@]1(C(=O)Nc2c(C(=O)[C@H]4OC4(C)C)cccc21)[C@]3(C)C=O` the EC50 (Histamine H3 receptor [24]) was 126 nM and the Ki (Histamine H3 receptor [25]) was 50.1 nM.
With `CNC1CN(c2cc(C)nc(N)n2)C1` the EC50 (Histamine H3 receptor [1]) was 10 nM, the Intrinsic activity (Histamine H3 receptor [2]) was 0.8 and the Ki (Histamine H3 receptor [3]) was 31.6 nM.
With `CNC1CN(c2ccnc(N)n2)C1` the EC50 (Histamine H3 receptor [1]) was 1.26 nM, the Intrinsic activity (Histamine H3 receptor [2]) was 1.1 and the Ki (Histamine H3 receptor [3]) was 6.31 nM.
Work on `CCc1cc(N2CC(NC)C2)nc(N)n1` yielded an EC50 (Histamine H3 receptor [1]) of 25.1 nM, an Intrinsic activity (Histamine H3 receptor [2]) of 0.8 and a Ki (Histamine H3 receptor [3]) of 50.1 nM.
`CC(C)c1cc(N2CC(N)C2)nc(N)n1` gave an EC50 (Histamine H3 receptor [1]) of 79.4 nM, an Intrinsic activity (Histamine H3 receptor [2]) of 0.7 and a Ki (Histamine H3 receptor [3]) of 200 nM.
Compound `CNC1CN(c2cc(C(C)C)nc(N)n2)C1` has an EC50 (Histamine H3 receptor [1]) of 12.6 nM, an Intrinsic activity (Histamine H3 receptor [2]) of 0.7 and a Ki (Histamine H3 receptor [3]) of 100 nM.
`Cc1cc(N2CC(N(C)C)C2)nc(N)n1` showed an EC50 (Histamine H3 receptor [1]) of 39.8 nM, an Intrinsic activity (Histamine H3 receptor [2]) of 0.9 and a Ki (Histamine H3 receptor [3]) of 316 nM.
